Compound activity deposited in PubChem BioAssay by several laboratories.
The sample as a whole holds a higher share of hits than the screen did.
Diaphorase inh: diaphorase inhibition or chemical oxidation counter-screen; diaphorase resazurin-to-resorufin fluorescence, NADH, 16 min; bacterial (C. kluyveri) enzyme, not human; inhibition, % at 20 µM; actives 0.69% (n = 190,000);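 active = primary screen inhibition at 20 µM above a set limit, cut at about 50% in these data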
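System: Bacterial diaphorase enzyme (C. kluyveri) | Incubation: 16-min room-temperature incubation before reading | Benchmarks: No-NADH positive control and DMSO neutral control | Measured by: Resorufin fluorescence 544/590 nm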
G6PDH CS: L. mesenteroides G6PDH inhibition counter-screen; Purified L. mesenteroides G6PDH, diaphorase/resazurin coupled fluorescence, 45 min; inhibition, % at 5 µM; actives 0.12% (n = 200,000)
Diaph act CS: activates diaphorase or chemically reduces, flagging diaphorase assay artifacts; Diaphorase/resazurin coupled assay, resorufin fluorescence, 16 min; hits give high values; 1 = vehicle wells, 0 = NADH-free wells; activation factor at 20 µM; actives 0.005% (n = 190,000); AID 1229;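 active = diaphorase activity raised at least twofold by the compound at 20 µM; inactive = activation factor below 2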
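Material: purified diaphorase enzyme from Clostridium kluyveri; Also added: 0.114 mM NADH and 0.1 mM resazurin, final amounts; Doses: single compound dose of 20 µM, 1% DMSO final; Times: 16 min enzyme reaction, ambient temperature; Detection: resorufin fluorescence, excitation 544 nm, emission 590 nm; Measure: increased resorufin signal from activators or reducing compounds.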
Lmaj promast: reduces viability of Leishmania major promastigotes | resazurin fluorescence viability | inhibition, % at 10 µM | actives 9% (n = 200,000) | AID 1063;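 also: promastigotes grown with compound for 44 hours at 28 °C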
PfG6PD inh: PfG6PD (Plasmodium falciparum) enzyme inhibition; actives 0.78% (n = 350,000); AID 504690; PfGluPho enzyme, NADPH resazurin-diaphorase fluorescence; inhibition, % at 20 µM;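 active = inhibition reaching at least a set limit at 20 µM in the primary screen, cut at about 59% in these data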
DTT redox prof: compounds producing H2O2 with reducing agent – biochemical, NIH compound library profiling, artefact control for MLSCN library redox annotation, primary screen | DTT-dependent redox cycling H2O2, phenol red/HRP absorbance; 100% = 100 µM peroxide control, 0% = buffer | activation, % at 10 µM | actives 0.03% (n = 200,000) | AID 878;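 active = activation of at least 50% relative to the plate's high and low controls in the primary single-dose screen; inactive = activation below 50%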;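 also: compound incubated with DTT at 0.8 mM final as the reducing agent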
Hits are given with their value; . = inactive; / = not tested or not shown. Rule as the data show it, unless noted: active = inhibition above about 50%; inactive = the rest.

SMILES | Diaphorase inh | G6PDH CS | Diaph act CS | Lmaj promast | PfG6PD inh | DTT redox prof
CC(C)N(CCCNC(=O)Cn1c(=O)c2cccn2c2ccc(F)cc21)Cc1ccccc1 | / | / | / | / | . | /
Cc1[nH]nc2c1C(c1ccsc1C)C(C#N)=C(N)O2 (stereo not given) | . | . | . | 77 | . | .
O=C(Oc1ccc2ccc(O)cc2c1)c1ccccc1Cl | / | / | / | / | . | /
Cc1cc(C)n(-c2nc(NCC(C)O)c3c4c(sc3n2)COC(C)(C)C4)n1 (stereo not given) | . | . | . | . | . | .
CCOc1ccc(-n2c(SCC(=O)NCc3ccco3)nnc2-c2c[nH]c3ccccc23)cc1 | . | . | . | 93 | . | .
CC(=O)c1coc2ccc(OCCN3CCCCC3)cc12 | . | . | . | 91 | . | .
CC(NC(=O)COC(=O)Cc1ccccc1[N+](=O)[O-])c1ccccc1 (stereo not given) | . | . | . | 60.2 | . | /
CCn1cc(C(=O)Nc2ccc(OC)c(S(=O)(=O)N3CCCCC3)c2)c(=O)c2ccc(C)nc21 | . | . | . | 67 | . | .
C=CCn1c(SCc2csc(-c3ccc(Cl)cc3)n2)nnc1-c1ccccc1OC | . | . | . | 70 | . | .
Cc1cccc(OCC(=O)NCC(=O)N/N=C/c2cc(Br)ccc2OCc2ccccc2)c1 | . | . | . | 92 | . | .
COc1ccc(N2CSC3=C(C#N)C(c4cc(OC)ccc4OC)CC(=O)N3C2)c(OC)c1 (stereo not given) | 57.1 | 50.1 | . | . | 113.4 | .
COc1ccc(C(CC(=O)Nc2nccs2)n2cccc2)cc1 (stereo not given) | . | . | . | . | . | .
O=C(CCNC(=O)c1ccco1)NCc1ccc(C(=O)O)cc1 | / | / | / | / | . | /
COc1ccccc1/C=C/CN1CCC(Oc2cc(C(=O)NC3CC3)ccc2OC)CC1 | / | / | / | / | . | /
Cc1nc2ccc(NC(=O)N(C(C)C)C(C)C)cc2s1 | . | . | . | . | . | .
CN(C)CCCN(C(=O)CCOc1ccccc1)c1nc2ccc(F)cc2s1 | . | . | . | 93 | . | .
O=C(CCSc1nc(-c2ccco2)cc(C(F)(F)F)n1)N1CCN(c2ccccn2)CC1 | . | . | . | . | . | .
OCC[C@@H]1C[C@@H](O)[C@H](O)[C@]2(CCc3ccccc3CO2)O1 | / | / | / | / | . | /
COc1ccc(-c2cc(C(=O)N3CCOCC3)c3cc(C)ccc3n2)cc1 | . | . | . | 65 | . | .
COc1cccc(C(NC(C)=O)c2ccc3cccnc3c2O)c1 (stereo not given) | / | / | / | / | . | /
CN(CC(=O)Nc1ccccc1Sc1ccccc1)C1CCCCC1 | . | . | . | . | . | .
CN(CCNC(=O)CN1CCN(Cc2ccccc2Cl)C1=O)Cc1ccccc1 | . | . | . | 59 | . | .
CCOC(=O)Cn1nnnc1C(CC)N(Cc1cccs1)Cc1cc2cc(C)ccc2[nH]c1=O (stereo not given) | . | . | . | 95 | . | .
CCOc1ccc(Oc2ccccc2NC(=O)CCc2nc3ccccc3c(=O)[nH]2)cc1 | / | / | / | / | . | /
COc1ccc(C(=O)/C=C\N2CCOCC2)cc1 | . | . | . | . | . | .
Cc1ccc(SCC(=O)Nc2ccc(S(N)(=O)=O)cc2)cc1 | . | . | . | . | . | .
COc1ccccc1-c1c(C)nn2c(N3CCCCCC3)cc(C)nc12 | . | . | . | 79.1 | . | .
C=CCNC(=S)Nc1c(N)n(C)c(=O)n(C)c1=O | / | / | / | / | . | /
CCN1CCCC1CNC(=O)C(=O)Nc1cccc(OC)c1 (stereo not given) | . | . | . | 52.7 | . | .
O=C(CCN1CCN(C/C=C/c2ccccc2)CC1)Nc1ccccc1F | . | . | . | 97.2 | . | /
